Consider 21 compounds from PubChem BioAssay AID493089 (Broad Institute, 2011).

Values joined by “and” are separate entries in the source; they are usually repeats but may differ in a detail not shown here. Equal entries are not always repeated. Records with an inconclusive call do not appear. Active and inactive are the calls of the source.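 How the source made its calls: active means fitted half-maximal dose no more than ten times the top valid dose tested, with signal falling; inconclusive means flat curve at 30 to 70% inhibition, or poor fit; inactive means the rest, including rising signal.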

The test system of the first experiment is C. albicans CaCi-2 + fluconazole growth, Alamar Blue, 48 h. The experiment is described as follows: Candida CaCi-2 inhibition under fluconazole co-treatment – CaCi-2 isolate, dry powder retest, set 2, confirmation (AID 493089).
Settings: not given
In short, it runs like this: (§1)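 Material: C. albicans CaCi-2, fluconazole-resistant isolate / Medium: RPMI-based defined medium with MOPS plus 8 µg/mL fluconazole / Schedule: 48 h compound exposure, 37 °C, 90% humidity, 2 h dye / Measured by: Alamar Blue fluorescence, 1:200 final, excitation 544 nm, emission 590 nm / Read-out basis: relative growth, signal decrease as inhibition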
The term AC50 denotes the concentration giving half of the maximal activity seen. `CC1CCN(C(=O)Cn2c3ccccc3c3nc4n(c(=O)c32)CCS4)CC1`: the AC50 is 5130 nM.
The same measure, in the same setting: in the case of `O=C(Cn1c2ccc(F)cc2c2nc3n(c(=O)c21)CCS3)N1CCCC1` it was 583 nM; in that of `O=C(Cn1c2ccc(F)cc2c2nc3n(c(=O)c21)CCS3)N1CCCCCC1`, 1490 nM; in that of `O=c1c2[nH]c3ccccc3c2nc2n1CCS2`, 10500 nM.
The same measure, in the same setting: as for `COc1ccc(NC(=O)Cn2c3ccccc3c3nc4n(c(=O)c32)CCS4)cc1`, the figure is 3020 nM; as for `COC(=O)Cn1nc(-c2ccccc2)c2ccccc21`, 2890 nM.
On to `O=C(Cn1c2ccc(F)cc2c2nc3n(c(=O)c21)CCS3)N1CCCCC1`, for which the AC50 was 628 nM.
On to `O=C(Cn1c2ccccc2c2nc3n(c(=O)c21)CCS3)N1CCOCC1`, for which the AC50 is 3570 nM.
Same read-out and setting: in the case of `O=C(Cn1c2ccccc2c2nc3n(c(=O)c21)CCS3)N1CCCCC1` it was 2150 nM; in that of `O=c1c2[nH]c3ccc(F)cc3c2nc2n1CCS2`, 3410 nM.
On to `CC1CCN(C(=O)Cn2c3ccc(F)cc3c3nc4n(c(=O)c32)CCCS4)CC1`, for which the AC50 is 2740 nM.
Take `CCN(CC)C(=O)Cn1c2ccccc2c2nc3n(c(=O)c21)CCS3`: the concentration at half-maximal activity (AC50) is 1740 nM and 2300 nM.
Consider `O=C(Cn1c2ccccc2c2nc3n(c(=O)c21)CCS3)N1CCCC1`, for which the AC50 was 1100 nM and 3520 nM.
With `COC(=O)Cn1nc(-c2ccc(C)cc2)c2ccccc21`, the half-maximal activity concentration (AC50) was 12000 nM.
On the same count and under the same terms, as for `CCN(CC)C(=O)Cn1c2ccc(F)cc2c2nc3n(c(=O)c21)CCS3`, the figure is 645 nM.

Tested on in the next experiment: not listed separately
The experiment is described as above. Conditions: C. albicans CaCi-2 + fluconazole growth, Alamar Blue, 48 h; at 1.2 µM (top of the series). In a few lines: as §1
(In general: Resazurin is reduced to fluorescent resorufin, in cell work by metabolically active cells.)
`COc1ccc2c(c1)c1nc3n(c(=O)c1n2CC(=O)N1CCC(C)CC1)CCS3`: the activity change, negative = inhibition is -8.53% (inactive).

Staying with this experiment, now noted: C. albicans CaCi-2 (fluconazole-resistant clinical isolate) + fluconazole growth, Alamar Blue, 48 h; at 12 µM (top of the series).
In the case of `COC(=O)Cn1c(-c2ccccc2)nc2ccccc21`, the activity change, negative = inhibition was -10.6% (inactive).
On the same count and under the same terms, as for `O=C(Cn1c2ccccc2c2nc3n(c(=O)c21)CCCS3)c1ccc(F)cc1`, the figure is -21.3% (inactive); as for `O=C(O)Cn1nc(-c2ccccc2)c2ccccc21`, -10.3% (inactive).
The same measure, in the same setting: in the case of `N#Cc1cccc(N2CCN(C(=O)c3ccc(Cl)cc3)CC2)n1` it was -7.37% (inactive); in that of `O=C(Cn1c2ccccc2c2nc3n(c(=O)c21)CCS3)NCCc1ccc(Cl)cc1`, -24.6% (inactive).
